The subject of test [1] is SW-620. In words: Cytotoxicity against human SW620 cells by colorimetric method. The format is functional, cell-based.
Test [2] relates to NCI-H23. Description: Cytotoxicity against human NCI-H23 cells by colorimetric method. The format is functional, cell-based.
For another test, the target named is Histone deacetylase. Description: Inhibition of HDAC in human HeLa nuclear extract using fluoroscence-labeled acetylated peptide as substrate by fluorometric assay. The format is subcellular, Nucleus.
Another test is filed under the species Homo sapiens. Description: Selectivity index, ratio of IC50 for HDAC2 (unknown origin) to IC50 for HDAC6 (unknown origin).
The target of a further test is Histone deacetylase 2 (Homo sapiens, UniProt Q92769). Description: Inhibition of HDAC2 (unknown origin).
For test [3], the target named is T1, Protein deacetylase HDAC6 (Homo sapiens, UniProt Q9UBN7).
T1 sequence (Q9UBN7 whole entry): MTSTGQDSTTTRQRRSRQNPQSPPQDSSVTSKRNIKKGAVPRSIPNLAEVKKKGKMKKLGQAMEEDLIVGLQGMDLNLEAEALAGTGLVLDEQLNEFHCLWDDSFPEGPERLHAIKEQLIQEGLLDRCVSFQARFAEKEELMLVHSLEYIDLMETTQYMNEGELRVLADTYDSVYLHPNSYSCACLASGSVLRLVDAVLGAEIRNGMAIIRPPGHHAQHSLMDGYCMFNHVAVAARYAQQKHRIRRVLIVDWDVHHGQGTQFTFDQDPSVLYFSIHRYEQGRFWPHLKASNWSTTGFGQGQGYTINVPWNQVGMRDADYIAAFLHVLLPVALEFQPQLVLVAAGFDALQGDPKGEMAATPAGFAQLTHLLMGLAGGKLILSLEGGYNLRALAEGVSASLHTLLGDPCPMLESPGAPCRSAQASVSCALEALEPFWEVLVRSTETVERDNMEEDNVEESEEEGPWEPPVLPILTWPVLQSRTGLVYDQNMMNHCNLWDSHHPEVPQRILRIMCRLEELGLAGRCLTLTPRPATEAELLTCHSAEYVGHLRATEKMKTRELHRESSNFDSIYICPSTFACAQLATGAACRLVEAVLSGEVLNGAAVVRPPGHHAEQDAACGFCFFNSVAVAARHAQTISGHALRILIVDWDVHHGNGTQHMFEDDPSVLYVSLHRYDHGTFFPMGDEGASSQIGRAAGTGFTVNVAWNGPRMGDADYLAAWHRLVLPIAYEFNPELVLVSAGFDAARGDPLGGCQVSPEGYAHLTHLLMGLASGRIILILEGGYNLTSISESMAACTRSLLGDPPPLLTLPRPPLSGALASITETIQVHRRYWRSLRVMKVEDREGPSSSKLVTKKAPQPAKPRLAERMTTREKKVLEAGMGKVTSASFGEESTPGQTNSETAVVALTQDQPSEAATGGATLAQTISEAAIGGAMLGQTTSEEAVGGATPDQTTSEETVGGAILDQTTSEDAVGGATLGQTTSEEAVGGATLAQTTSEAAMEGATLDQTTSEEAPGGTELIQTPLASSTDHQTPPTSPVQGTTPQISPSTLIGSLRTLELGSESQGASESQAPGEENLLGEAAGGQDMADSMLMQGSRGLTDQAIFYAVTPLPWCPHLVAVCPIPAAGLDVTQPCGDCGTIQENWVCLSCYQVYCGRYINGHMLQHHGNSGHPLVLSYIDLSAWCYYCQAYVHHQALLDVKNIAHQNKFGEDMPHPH
Description: Inhibition of HDAC6 (unknown origin).

In test [4] the test system is NCI-H23. Description: Potency index, ratio of adriamycin IC50 to compound IC50 for human NCI-H23 cells by colorimetric method. The format is functional. The method in brief: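 Growth inhibition of cancer cells read by a colorimetric method with slight modifications. IC50 is the concentration giving 50% reduction in cell growth, computed by the Probits method and averaged over three independent experiments. The index is the reference drug's IC50 divided by the compound's IC50 in the same cell line.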

Another test deals with PC-3. Description: Cytotoxicity against human PC3 cells by colorimetric method. The format is functional, cell-based.
Test [5] has as its system SW-620. Description: Induction of cell cycle arrest in human SW-620 cells assessed as accumulation at G0/G1 phase by flow cytometry. The format is functional, cell-based. For orientation: Flow cytometry measures light scatter and fluorescence of single cells or particles in a stream.
The subject of test [6] is SW-620. In words: Induction of apoptosis in human SW620 cells assessed as early apoptotic cells by flow cytometry. The format is functional, cell-based.
The subject of test [7] is SW-620. In words: Induction of cell cycle arrest in human SW-620 cells assessed as accumulation at S phase by flow cytometry. The format is functional, cell-based.

Where a name gives a salt, the structure may show the parent alone. Calls of active or inactive are those of the source. No cut-off for these calls is given here. Some results are limits rather than exact numbers.

Chain of Histone deacetylase 2 (Q92769 whole entry): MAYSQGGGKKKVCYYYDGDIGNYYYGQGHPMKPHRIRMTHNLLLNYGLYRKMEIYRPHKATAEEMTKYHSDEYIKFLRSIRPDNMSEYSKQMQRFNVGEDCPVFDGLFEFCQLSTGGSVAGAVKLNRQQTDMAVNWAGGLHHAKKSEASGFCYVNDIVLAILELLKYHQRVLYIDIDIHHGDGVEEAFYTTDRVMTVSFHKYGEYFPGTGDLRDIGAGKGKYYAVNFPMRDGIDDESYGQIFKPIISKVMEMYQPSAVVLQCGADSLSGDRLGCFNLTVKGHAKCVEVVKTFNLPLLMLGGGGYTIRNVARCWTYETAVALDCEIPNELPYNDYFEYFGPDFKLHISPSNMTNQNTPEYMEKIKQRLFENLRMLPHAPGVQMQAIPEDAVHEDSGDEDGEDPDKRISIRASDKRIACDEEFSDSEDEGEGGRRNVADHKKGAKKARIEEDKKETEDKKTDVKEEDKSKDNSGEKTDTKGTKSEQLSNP

The term IC50 denotes the concentration needed to halve the response being measured. On to `O=C(NO)c1ccc(CN2C(=O)/C(=C3\Nc4ccccc4\C3=N/O)c3cc(Cl)ccc32)cc1`, for which the IC50 in the test on SW-620 [1] is 60 nM; in the test with NCI-H23 [2] it was 50 nM; on Histone deacetylase, 174 nM; against Histone deacetylase 2, 187 nM; in test [3], 16 nM; in the test with PC-3, 50 nM. For the same molecule, the Ratio IC50 in the test filed under Homo sapiens was 11.7; in the test with NCI-H23 [4], “<=10”.
For the molecule `O=C(NO)c1ccc(CN2C(=O)/C(=C3\Nc4ccccc4\C3=N/O)c3cc(F)ccc32)cc1`, the IC50 in the test with SW-620 [1] came to 20 nM; in the test with NCI-H23 [2], 30 nM; against Histone deacetylase, 218 nM; at Histone deacetylase 2, 194 nM; in test [3], 43 nM; with PC-3, 50 nM. For the same molecule, the Ratio IC50 in the test listed under Homo sapiens was 4.5; in the test with NCI-H23 [4], “<=10”.
Turning to `O=C(/C=C/c1ccc(CN2C(=O)/C(=C3\Nc4ccccc4\C3=N/O)c3cc(Cl)ccc32)cc1)NO`, the IC50 in the test with SW-620 [1] was determined as 80 nM; in the test with NCI-H23 [2], 7 nM; against Histone deacetylase, 318 nM; with PC-3, 60 nM. Besides, in the test on NCI-H23 [4], the “Ratio IC50” value is “<=10”.
The corresponding values for `O=C(/C=C/c1ccc(CN2C(=O)/C(=C3\Nc4ccccc4\C3=N/O)c3cc(Br)ccc32)cc1)NO` are 60 nM, 9 nM, 183 nM, 90 nM and “<=10”.
As to `COc1ccc2c(c1)/C(=C1/Nc3ccccc3/C1=N\O)C(=O)N2Cc1ccc(/C=C/C(=O)NO)cc1`, the IC50 in the test on SW-620 [1] was 40 nM; with NCI-H23 [2] it was 50 nM; against Histone deacetylase, 5 nM; in the test with PC-3 it was 30 nM. The “Ratio IC50” value with NCI-H23 [4] is “<=10”.
The corresponding values for `Cc1ccc2c(c1)/C(=C1/Nc3ccccc3/C1=N\O)C(=O)N2Cc1ccc(/C=C/C(=O)NO)cc1` are 50 nM, 10 nM, 20 nM, 60 nM and “<=10”.
The corresponding values for `O=C(CCCCCCN1C(=O)/C(=C2\Nc3ccccc3\C2=N/O)c2cc(Br)ccc21)NO` are 90 nM, 9 nM, 4 nM, 30 nM and “<=10”.
For `O=C(/C=C/c1ccc(CN2C(=O)/C(=C3\Nc4ccccc4\C3=N/O)c3cccc(Cl)c32)cc1)NO` the same measures were 60 nM, 50 nM, 604 nM, 90 nM and “<=10”.
In the case of `O=C(NO)c1ccc(CN2C(=O)/C(=C3\Nc4ccccc4\C3=N/O)c3ccccc32)cc1`, the IC50 in the test on SW-620 [1] came to 70 nM; with NCI-H23 [2], 70 nM; at Histone deacetylase, 195 nM; against Histone deacetylase 2 it was 205 nM; in [3], 7 nM; with PC-3, 60 nM. Moreover, the Ratio IC50 was 29 in the test filed under Homo sapiens and “<=10” in the test on NCI-H23 [4]. For the same molecule, in the test with SW-620 [5], the result was Active.
For the molecule `O=C(CCCCCCN1C(=O)/C(=C2\Nc3ccccc3\C2=N/O)c2cc(F)ccc21)NO`, the IC50 with SW-620 [1] came to 80 nM; in the test on NCI-H23 [2], 8 nM; at Histone deacetylase it was 14 nM; in the test on PC-3 it was 12 nM. Besides, the “Ratio IC50” value in the test with NCI-H23 [4] is “<=10”.
For `Cc1ccc2c(c1)/C(=C1/Nc3ccccc3/C1=N\O)C(=O)N2Cc1ccc(C(=O)NO)cc1`, the IC50 stood at 30 nM in the test on SW-620 [1]; 10 nM in the test with NCI-H23 [2]; 5 nM against Histone deacetylase; 21 nM against Histone deacetylase 2; 20 nM in [3]; 90 nM in the test on PC-3. The “Ratio IC50” value in the test with NCI-H23 [4] was “<=10”.
In the case of `O=C(CCCCCCC(=O)Nc1ccccc1)NO`, the result in the test with SW-620 [6] was Active.
On to `O=C(NO)c1ccc(CN2C(=O)/C(=C3\Nc4ccccc4\C3=N/O)c3cccc(Cl)c32)cc1`, for which the concentration for half-maximal inhibition (IC50) in the test on SW-620 [1] was determined as 90 nM; with NCI-H23 [2], 60 nM; against Histone deacetylase, 71 nM; against Histone deacetylase 2 it was 88 nM; in test [3] it was 49 nM; in the test with PC-3 it was 60 nM. The “Ratio IC50” value in the test with NCI-H23 [4] is listed as “<=10”.
With `O=C(CCCCCCN1C(=O)/C(=C2\Nc3ccccc3\C2=N/O)c2cc(Cl)ccc21)NO`, the IC50 in the test on SW-620 [1] is 60 nM; in the test with NCI-H23 [2] it was 30 nM; on Histone deacetylase, 3 nM; with PC-3 it was 90 nM. For the same molecule, the “Ratio IC50” value in the test with NCI-H23 [4] is given as “<=10”.
The corresponding values for `O=C(CCCCCCN1C(=O)/C(=C2\Nc3ccccc3\C2=N/O)c2cccc(Cl)c21)NO` are 90 nM, 50 nM, 7 nM, 30 nM and “<=10”.
The corresponding values for `COc1ccc2c(c1)/C(=C1/Nc3ccccc3/C1=N\O)C(=O)N2CCCCCCC(=O)NO` are 30 nM, 70 nM, 21 nM, 50 nM and “<=10”.
The corresponding values for `O=C(/C=C/c1ccc(CN2C(=O)/C(=C3\Nc4ccccc4\C3=N/O)c3cc(F)ccc32)cc1)NO` are 50 nM, 8 nM, 422 nM, 50 nM and “<=10”.
Regarding `COc1ccc2c(c1)/C(=C1/Nc3ccccc3/C1=N\O)C(=O)N2Cc1ccc(C(=O)NO)cc1`, the IC50 with SW-620 [1] is 40 nM; with NCI-H23 [2], 90 nM; on Histone deacetylase it was 25 nM; at Histone deacetylase 2, 31 nM; in [3], 30 nM; with PC-3, 30 nM. For the same molecule, the “Ratio IC50” value with NCI-H23 [4] is “<=10”.
Turning to `O=C(/C=C/c1ccc(CN2C(=O)/C(=C3\Nc4ccccc4\C3=N/O)c3ccccc32)cc1)NO`, the IC50 in the test on SW-620 [1] was found to be 50 nM; with NCI-H23 [2] it was 9 nM; at Histone deacetylase it was 95 nM; in the test with PC-3, 50 nM. Also, the result in the test with SW-620 [7], in the test on SW-620 [6] and in the test with SW-620 [5] was Active. The “Ratio IC50” value with NCI-H23 [4] is on record as “<=10”.
For `O=C(CCCCCCN1C(=O)/C(=C2\Nc3ccccc3\C2=N/O)c2ccccc21)NO`, the half-maximal inhibitory concentration (IC50) in the test with SW-620 [1] came to 90 nM; in the test with NCI-H23 [2], 90 nM; against Histone deacetylase it was 22 nM; with PC-3, 50 nM. Besides, in the test with SW-620 [6], the outcome was Active. Moreover, the “Ratio IC50” value with NCI-H23 [4] is on record as “<=10”.
For the molecule `O=C(NO)c1ccc(CN2C(=O)/C(=C3\Nc4ccccc4\C3=N/O)c3cc(Br)ccc32)cc1`, the IC50 was found to be 70 nM in the test on SW-620 [1]; 7 nM in the test with NCI-H23 [2]; 39 nM at Histone deacetylase; 75 nM at Histone deacetylase 2; 24 nM in [3]; 50 nM in the test with PC-3. For the same molecule, the “Ratio IC50” value in the test on NCI-H23 [4] is “<=10”.
On to `COc1cccc2c1C(=O)c1c(O)c3c(c(O)c1C2=O)C[C@@](O)(C(=O)CO)C[C@@H]3O[C@H]1C[C@H](N)[C@H](O)[C@H](C)O1` [DOXORUBICIN HYDROCHLORIDE], for which the IC50 in the test with SW-620 [1], in the test on NCI-H23 [2] and with PC-3 was 90 nM in each case.
On to `Cc1ccc2c(c1)/C(=C1/Nc3ccccc3/C1=N\O)C(=O)N2CCCCCCC(=O)NO`, for which the IC50 in the test on SW-620 [1] worked out at 50 nM; in the test with NCI-H23 [2] it was 10 nM; at Histone deacetylase, 18 nM; in the test on PC-3, 80 nM. Besides, in the test on NCI-H23 [4], the “Ratio IC50” value is “<=10”.
For `O=C1Nc2ccccc2/C1=C1/Nc2ccccc2/C1=N\O`, the IC50 is 13500 nM in the test on SW-620 [1], 11200 nM in the test with NCI-H23 [2] and 15800 nM in the test on PC-3.

These data come from ChEMBL document CHEMBL4699494, “Design, synthesis and evaluation of novel indirubin-based N-hydroxybenzamides, N-hydroxypropenamides and N-hydroxyheptanamides as histone deacetylase inhibitors and antitumor agents” (Bioorg Med Chem Lett, 2020).
